The target of assay [1] is Pyruvate dehydrogenase kinase (Rattus norvegicus, UniProt Q63065+A6IPZ9+Q64536+O54937). The assay can be described thus: Inhibitory activity tested against Pyruvate Dehydrogenase Kinase (PDHK) receptor from rats. Format: protein assay. In outline: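 Commercial PDH complex used as the kinase-containing preparation. PDHK inhibition read spectrophotometrically as NADH production at 340 nm, measured with and without ATP. IC50 ± standard error, from purified substances.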

The test system of assay [2] is Rattus norvegicus. The assay is described as follows: In vivo %control of lactate in normal Sprague-Dawley rats after 2 hr at a dose of 1 umol/Kg. Format: functional. In outline: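 Male Sprague-Dawley rats, about 200 g, randomly assigned to groups (n = 6/group), fasted 24 h, then given compound orally in 0.5% carboxymethylcellulose with 0.2% Tween-80 (1 mL/100 g body weight) or vehicle alone. Blood drawn 2 h post-dose into heparin/fluoride tubes. Lactate measured on a dual-channel biochemistry analyzer and expressed as percent of vehicle control. Unpaired two-tailed t-test.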

The species entered for assay [3] is Homo sapiens. The assay can be described thus: Effective concentration required to increase the oxidation of lactate in cellular assay using Human Skin Fibroblasts. The format is functional. In a few lines: (§1)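 Human fibroblasts harvested with trypsin 2-4 days post-confluence and assayed in suspension ((3.5-5) × 10^5 cells per tube) with test compound or solvent control. Equilibrated at 37 °C, then started with DMEM-S containing 25 µM lactate and 0.2 µCi/mL d,l-[1-14C]lactate. Gassed with 95% O2/5% CO2 and shaken 25 min at 37 °C. Stopped with TCA; released 14CO2 trapped and counted by scintillation. EC50 ± standard error.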

For assay [4], the system named is Rattus norvegicus. The assay can be described thus: In vivo %control of lactate in normal Sprague-Dawley rats after 2 hr at a dose of 300 umol/Kg. The format is functional. In a few lines: (§2)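 Male Sprague-Dawley rats, about 200 g, randomly assigned to groups (n = 6/group) and fasted 24 h. Single oral dose of compound in 0.5% carboxymethylcellulose/0.2% Tween-80 (1 mL/100 g), or vehicle alone. Blood taken 2 h post-dose into heparin/fluoride tubes; lactate measured on a biochemistry analyzer. Expressed as percent of vehicle control; groups compared by two-tailed unpaired t-test.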

The species named for assay [5] is Homo sapiens. The assay can be described thus: Effective concentration required to increase the oxidation of lactate in cellular assay using Human Skin Fibroblasts; Inactive. The format is functional. In outline:
as §1

Assay [6] deals with Rattus norvegicus. The assay is described as follows: In vivo %control of lactate in normal Sprague-Dawley rats after 2 hr at a dose of 30 umol/Kg; Not active. Format: functional, organism-based. In a few lines: as §2
Assay [7] deals with Rattus norvegicus. The assay is described as follows: In vivo %control of lactate in normal Sprague-Dawley rats after 2 hr at a dose of 30 umol/Kg. Format: functional. In a few lines: as §2
In assay [8] the test system is Rattus norvegicus. The assay can be described thus: In vivo %control of lactate in normal Sprague-Dawley rats after 2 hr at a dose of 100 umol/Kg; Not active. The format is functional, organism-based. In a few lines:
as §2

The test system of assay [9] is Rattus norvegicus. The assay can be described thus: In vivo %control of lactate in normal Sprague-Dawley rats after 2 hr at a dose of 10 umol/Kg. The format is functional. In outline: as §2
Assay [10] deals with Rattus norvegicus. The assay can be described thus: In vivo %control of lactate in normal Sprague-Dawley rats after 2 hr at a dose of 3 umol/Kg. The format is functional. In a few lines: as §2
Assay [11] deals with Rattus norvegicus. The assay is described as follows: In vivo %control of lactate in normal Sprague-Dawley rats after 2 hr at a dose of 100 umol/Kg. The format is functional. In outline:
as §2

Assay [12] concerns Rattus norvegicus. The assay is described as follows: In vivo %control of lactate in normal Sprague-Dawley rats after 2 hr at a dose of 30 umol/Kg; not active. Format: functional, organism-based. In outline: as §2

The source of these data is ChEMBL document CHEMBL1133665, “Secondary amides of (R)-3,3,3-trifluoro-2-hydroxy-2-methylpropionic acid as inhibitors of pyruvate dehydrogenase kinase” (J Med Chem, 2000).

Active and inactive are the calls of the source. No cut-off for these calls is given here.

Turning to `O=C([O-])C(Cl)Cl.[Na+]` [SODIUM DICHLOROACETATE], the IC50 (usually the point on the concentration scale where inhibition reaches its midpoint) in [1] is more than 1000 µM. The molecule also gave a Control in [2] of 70%.

In [1], `C[C@@](O)(C(=O)N1CCN(c2ccccn2)CC1)C(F)(F)F` displayed an IC50 of 3.37 µM. The EC50 – broadly, the concentration needed to bring the measured effect to its halfway point – in [3] came out at 13 µM. Further, the Control in assay [4] is reported as 68%.

As to `CC(C)(C)C(=O)N1CCC(Cc2ccccc2)CC1`, the IA result in assay [5] is “inactive”. In assay [1], the IC50 was 282 µM.

In assay [1], `C[C@@H]1CN(C(=O)[C@@](C)(O)C(F)(F)F)CCN1c1cc([N+](=O)[O-])ccn1` yielded a half-inhibitory concentration (IC50) of 0.112 µM. The NA entry in assay [6] is “inactive”.

`C[C@@H]1CN(C(=O)[C@@](C)(O)C(F)(F)F)CCN1S(=O)(=O)c1ccccc1` showed an IC50 in [1] of 0.037 µM. For the same molecule, the NA entry in assay [6] was “inactive”.

`C[C@@](O)(C(=O)N1CCN(c2ccccc2)CC1)C(F)(F)F` gave an IC50 in [1] of 4.16 µM. The same molecule registered an EC50 in assay [3] of 25.2 µM. For the same molecule, in assay [4], the Control turned out to be 68%.

Take `COc1cc(C(=O)N2CCN(C(=O)[C@@](C)(O)C(F)(F)F)C[C@H]2C)cc(OC)c1OC`: in [1], the IC50 is 0.04 µM. For the same molecule, the Control is recorded as 71% in assay [7] and 60% in assay [4]. The molecule further returned an EC50 in assay [3] of 0.159 µM.

Consider `CNC(=O)N1CCC(Cc2ccccc2)CC1`, for which the IA result in [5] was “inactive”. The IC50 in assay [1] stood at 22.4 µM.

Regarding `C[C@@H]1CN(C(=O)[C@@](C)(O)C(F)(F)F)CCN1C(=O)c1cccc2ccccc12`, the NA result in [8] was “inactive”. The IC50 in assay [1] was 0.07 µM.

As for `CC(=O)N1CCC(Cc2ccccc2)CC1`, in assay [5], the IA entry is “inactive”. The molecule also came in with an IC50 in [1] of 74 µM.

In assay [1], `C[C@@H]1CN(C(=O)[C@@](C)(O)C(F)(F)F)[C@@H](C)CN1C(=O)c1ccc(C#N)cc1` yielded an IC50 of 0.016 µM. The Control in assay [9] is recorded as 74%; in assay [10] it was 90%; in assay [2], 87%. Further, a half-maximal response in assay [3] (EC50) required 0.057 µM.

In the case of `C[C@@H]1CN(C(=O)[C@@](C)(O)C(F)(F)F)CCN1C(=O)c1ccc(C#N)cc1`, the IC50 in assay [1] was found to be 0.079 µM. Moreover, the Control turned out to be 60% in [7], 90% in assay [9] and 67% in assay [11]. This molecule gave a 50% effective concentration (EC50) in [3] of 0.25 µM.

Turning to `C[C@@H]1CN(C(=O)[C@@](C)(O)C(F)(F)F)[C@@H](C)CN1Cc1ccccc1`, the IC50 in assay [1] turned out to be 0.082 µM. Also, in [12], the NA result is “inactive”.
